≈ marks a conversion by molar mass, not a printed value.
Tests used:
Mus musculus [1] = species on record: Mus musculus; experiment: (§1) Cytotoxicity against mouse J774 cells assessed as cell viability at 30 uM after 24 hrs by MTT assay relative to control; assay type: toxicity, cell-based; conditions: j774, 24 h, 30 µM
Summary of the method: (§2)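 Murine J774 macrophages exposed 24 h to 10 or 30 μM compound, then 1 h with 0.2 mg/mL MTT; reaction stopped with DMSO, OD read at 570 nm as metabolic-activity viability. Number of independent experiments given per value.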

Mus musculus [2] = species on record: Mus musculus; experiment: (§3) Cytotoxicity against mouse J774 cells assessed as cell viability at 10 uM after 24 hrs by MTT assay relative to control; assay type: toxicity, cell-based; conditions: j774, 24 h, 10 µM; summary of the method: as §2
Escherichia coli [3] = experiment: microbe, parasite or virus in culture; conditions: ATCC 25922
Pseudomonas aeruginosa [4] = experiment: Antibacterial activity against triABC deficient Pseudomonas aeruginosa PA406 by microdilution method; assay type: functional
Summary of the method: (§4)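 Strains grown overnight at 37 °C on trypticase soy agar; MIC by broth microdilution from fresh culture in cation-adjusted Mueller–Hinton broth, starting inoculum 10^6 cells, following CLSI recommendations.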

[5] = as §1; assay type: toxicity, cell-based; conditions: J774 cells, read-out: Activity; summary of the method: as §2
Acinetobacter lwoffii [6] = experiment: Antibacterial activity against APH3'-VIA expressing Acinetobacter lwoffii AI.88-483 by microdilution method; assay type: functional; summary of the method: as §4
Escherichia coli [7] = experiment: Antibacterial activity against ANT2''-IA expressing Escherichia coli L8058.1 by microdilution method; assay type: functional; summary of the method: as §4
Staphylococcus aureus [8] = experiment: Antibacterial activity against Staphylococcus aureus ATCC 25923 by microdilution method; assay type: functional
Summary of the method: (§5)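 Broth microdilution per CLSI in cation-adjusted Mueller–Hinton broth. Strains were grown overnight at 37 °C on trypticase soy agar, and a fresh culture was used. Starting inoculum was 10^6 cells.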

Pseudomonas aeruginosa [9] = experiment: Antibacterial activity against AAC6'-2A expressing Pseudomonas aeruginosa F03 by microdilution method; assay type: functional; summary of the method: as §4
Acinetobacter lwoffii [10] = experiment: Antibacterial activity against Acinetobacter lwoffii ATCC 17925 by microdilution method; assay type: functional; summary of the method: as §4
[11] = as §3; assay type: toxicity, cell-based; conditions: J774 cells, read-out: Activity; summary of the method: as §2
Klebsiella pneumoniae = experiment: Antibacterial activity against Klebsiella pneumoniae ATCC 700603 by microdilution method; assay type: functional; summary of the method: as §4
Pseudomonas aeruginosa [12] = experiment: Antibacterial activity against Pseudomonas aeruginosa ATCC 27853 by microdilution method; assay type: functional; summary of the method: as §4
Staphylococcus aureus [13] = experiment: Antibacterial activity against NorA expressing Staphylococcus aureus 1 by microdilution method
Pseudomonas aeruginosa [14] = experiment: Antibacterial activity against MexXY expressing Pseudomonas aeruginosa PA22 by microdilution method; assay type: functional; summary of the method: as §4
Staphylococcus aureus [15] = experiment: Antibacterial activity against healthcare-acquired methicillin-resistant Staphylococcus aureus ATCC 33592 by microdilution method; assay type: functional; summary of the method: as §5
Escherichia coli [16] = experiment: Antibacterial activity against AAC6'-IB expressing Escherichia coli PAZ505H8101 by microdilution method; assay type: functional; summary of the method: as §4
Pseudomonas aeruginosa [17] = experiment: Induction of inner membrane permeabilization of Pseudomonas aeruginosa ATCC 27853 at 5 uM after 15 mins by propidium iodide staining-based fluorescence assay relative to control; assay type: functional
Summary of the method: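 P. aeruginosa ATCC 27853 from TSA colony, overnight in MHB-CA at 37 °C with shaking, diluted 100-fold and grown 4 h to mid-log (OD620 ~0.4–0.5). Suspension (OD600 0.05) with PI (3 mM stock diluted 10^3-fold) plus compound in HEPES (1–10 μM final). Fluorescence ex 540/em 610 nm at 25 °C after 15 min; normalized to CTAB 150 μM (100%) and imipenem (0%).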

GENTAMICIN showed an Activity (Mus musculus [1]) of 74.2% and an Activity (Mus musculus [2]) of 88.2%.
For C=CCO[C@H]1O[C@H](CN)[C@@H](OCCCCCCCCC)[C@H](OCCCCCCCCC)[C@H]1N, the MIC (Escherichia coli [3]) was 32 to 64 µg/mL (≈ 68 to 136 µM), the MIC (Pseudomonas aeruginosa [4]) was greater than 128 µg/mL and the viability at 24 h, 30 µM [5] was 6.6%. It also gave an MIC (Acinetobacter lwoffii [6]) of 32 µg/mL (≈ 68 µM), an MIC (Escherichia coli [7]) greater than 128 µg/mL and an MIC (Staphylococcus aureus [8]) of 4 µg/mL (≈ 8.5 µM). The MIC (Pseudomonas aeruginosa [9]) was greater than 128 µg/mL, the MIC (Acinetobacter lwoffii [10]) was 4 to 8 µg/mL (≈ 8.5 to 17 µM) and the viability at 24 h, 10 µM [11] was 91.4%. It also gave an MIC (Klebsiella pneumoniae) of 128 µg/mL (≈ 272 µM), an MIC (Pseudomonas aeruginosa [12]) greater than 128 µg/mL and an MIC (Staphylococcus aureus [13]) of 4 µg/mL (≈ 8.5 µM). It also gave an MIC (Pseudomonas aeruginosa [14]) greater than 128 µg/mL, an MIC (Staphylococcus aureus [15]) of 4 µg/mL (≈ 8.5 µM) and an MIC (Escherichia coli [16]) greater than 128 µg/mL.
For CCCCCCCCCO[C@@H]1[C@@H](N)[C@@H](OCC(O)CNCCCO)O[C@H](CN)[C@H]1OCCCCCCCCC (mixture of isomers), the MIC (Escherichia coli [3]) was 4 to 8 µg/mL, the MIC (Pseudomonas aeruginosa [4]) was 8 µg/mL and the viability at 24 h, 30 µM [5] was 13.7%. For the same compound, the MIC (Acinetobacter lwoffii [6]) was 8 µg/mL, the MIC (Escherichia coli [7]) was 4 µg/mL and the MIC (Staphylococcus aureus [8]) was 2 µg/mL. For the same compound, the MIC (Pseudomonas aeruginosa [9]) was 8 µg/mL, the MIC (Acinetobacter lwoffii [10]) was 1 µg/mL and the viability at 24 h, 10 µM [11] was 89.9%. For the same compound, the MIC (Klebsiella pneumoniae) was 8 to 16 µg/mL, the MIC (Pseudomonas aeruginosa [12]) was 8 µg/mL and the MIC (Staphylococcus aureus [13]) was 1 to 2 µg/mL. It also gave an MIC (Pseudomonas aeruginosa [14]) of 8 µg/mL, an MIC (Staphylococcus aureus [15]) of 1 to 2 µg/mL and an MIC (Escherichia coli [16]) of 4 µg/mL.
For CCCCCCCCCO[C@@H]1[C@@H](N)[C@@H](OCC(O)CNCCO)O[C@H](CN)[C@H]1OCCCCCCCCC (mixture of isomers), the MIC (Escherichia coli [3]) was 4 to 8 µg/mL, the MIC (Pseudomonas aeruginosa [4]) was 8 µg/mL and the viability at 24 h, 30 µM [5] was 10.1%. It also gave an MIC (Acinetobacter lwoffii [6]) of 4 to 8 µg/mL, an MIC (Escherichia coli [7]) of 4 to 8 µg/mL and an MIC (Staphylococcus aureus [8]) of 4 µg/mL. The MIC (Pseudomonas aeruginosa [9]) was 8 µg/mL, the MIC (Acinetobacter lwoffii [10]) was 2 µg/mL and the viability at 24 h, 10 µM [11] was 99.1%. For the same compound, the MIC (Klebsiella pneumoniae) was 8 µg/mL, the MIC (Pseudomonas aeruginosa [12]) was 8 µg/mL and the MIC (Staphylococcus aureus [13]) was 1 to 2 µg/mL. The MIC (Pseudomonas aeruginosa [14]) was 8 µg/mL, the MIC (Staphylococcus aureus [15]) was 1 to 2 µg/mL and the MIC (Escherichia coli [16]) was 8 µg/mL.
With CCCCCCCCCO[C@@H]1[C@@H](N)[C@@H](OCC(O)CNCCCN)O[C@H](CN)[C@H]1OCCCCCCCCC (mixture of isomers) the MIC (Escherichia coli [3]) was 8 µg/mL, the MIC (Pseudomonas aeruginosa [4]) was 4 µg/mL and the viability at 24 h, 30 µM [5] was 71.6%. It also gave an MIC (Acinetobacter lwoffii [6]) of 8 µg/mL, an MIC (Escherichia coli [7]) of 8 µg/mL and an MIC (Staphylococcus aureus [8]) of 2 µg/mL. It also gave an MIC (Pseudomonas aeruginosa [9]) of 8 µg/mL, an MIC (Acinetobacter lwoffii [10]) of 2 µg/mL and a viability at 24 h, 10 µM [11] of 101%. For the same compound, the Activity (Pseudomonas aeruginosa [17]) was 25%, the MIC (Klebsiella pneumoniae) was 32 µg/mL and the MIC (Pseudomonas aeruginosa [12]) was 8 µg/mL. For the same compound, the MIC (Staphylococcus aureus [13]) was 2 µg/mL, the MIC (Pseudomonas aeruginosa [14]) was 8 µg/mL and the MIC (Staphylococcus aureus [15]) was 2 µg/mL. For the same compound, the MIC (Escherichia coli [16]) was 4 µg/mL.
With CCCCCCCCCO[C@@H]1[C@@H](N)[C@@H](OCC(O)CO)O[C@H](CN)[C@H]1OCCCCCCCCC (mixture of isomers) the MIC (Escherichia coli [3]) was 8 µg/mL, the MIC (Pseudomonas aeruginosa [4]) was 64 µg/mL and the viability at 24 h, 30 µM [5] was 8.8%. For the same compound, the MIC (Acinetobacter lwoffii [6]) was 8 µg/mL, the MIC (Escherichia coli [7]) was 8 µg/mL and the MIC (Staphylococcus aureus [8]) was 2 µg/mL. It also gave an MIC (Pseudomonas aeruginosa [9]) of 64 µg/mL, an MIC (Acinetobacter lwoffii [10]) of 1 µg/mL and a viability at 24 h, 10 µM [11] of 89.7%. For the same compound, the MIC (Klebsiella pneumoniae) was 64 µg/mL, the MIC (Pseudomonas aeruginosa [12]) was 64 µg/mL and the MIC (Staphylococcus aureus [13]) was 2 µg/mL. It also gave an MIC (Pseudomonas aeruginosa [14]) of 64 µg/mL, an MIC (Staphylococcus aureus [15]) of 2 µg/mL and an MIC (Escherichia coli [16]) of 16 µg/mL.

— ChEMBL document CHEMBL3860087, “New Broad-Spectrum Antibacterial Amphiphilic Aminoglycosides Active against Resistant Bacteria: From Neamine Derivatives to Smaller Neosamine Analogues” (J Med Chem, 2016)
